# Screening data as filed in PubChem.
# ARFGAP1 inhibitor: inhibits rat ARF GTPase activating protein 1 | Q62848 | Arfgap1-stimulated ARF1 GTP hydrolysis, GDP FP detection | inhibition, % at 16.5 µM | 360,000 tested, 0.26% active | AID 651572;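 active means inhibition above a per-plate limit, mean inhibition of low control wells plus 3 SD, cut at about 25% in these data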;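 further: 0% = DMSO wells with enzyme and 100% = wells lacking Arfgap1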
# Target sequence (Q62848 1-136 limits assumed): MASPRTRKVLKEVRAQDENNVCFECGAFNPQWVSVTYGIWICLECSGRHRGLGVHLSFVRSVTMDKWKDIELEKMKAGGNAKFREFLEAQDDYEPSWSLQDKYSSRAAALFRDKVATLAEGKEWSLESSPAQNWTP
#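 system = rat Arfgap1 catalytic domain, aa 1-136 | technique = FP, GDP Alexa 633 tracer displaced from anti-GDP antibody, 620/688 nm | compound = one concentration, 16.5 µM, DMSO 1.26% | medium = HEPES-based buffer, pH 7.5 | timing = compound-enzyme preincubation 20 min, reaction 120 min, detection 60 min, 25 °C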
# pPAFAH inh: pPAFAH (human) enzyme inhibition. Q13093. recombinant pPAFAH, FP-rhodamine probe fluorescence polarization. inhibition, % at 3.39 µM. 330,000 tested, 1.5% active. AID 463082;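 active means inhibition above the mean inhibition across the screen plus 3 SD, cut at about 25% in these data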;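 further: inhibitors block binding of the rhodamine activity-based probe so polarization drops; 0% = enzyme with DMSO and 100% = wells lacking pPAFAH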
# PAFAH1B2 FP inh: PAFAH1B2 (human) inhibition; P68402; recombinant PAFAH1B2, FP-rhodamine activity probe, fluorescence polarization; inhibition, % at 3.39 µM; 340,000 tested, 1.2% active; AID 492953;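 active means inhibition above the mean of all tested compounds plus 3 SD, cut at about 24% in these data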;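 further: 0% = enzyme with DMSO and 100% = wells lacking PAFAH1B2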
# PAFAH1B3 FP inh: PAFAH1B3 (human) inhibition; Q15102; 340,000 tested, 0.28% active; inhibition, % at 3.39 µM; recombinant PAFAH1B3, FP-rhodamine probe, fluorescence polarization;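 active means inhibition above the screen-wide average of all tested compounds plus 3 SD, cut at about 25% in these data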;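 further: 0% = enzyme with DMSO only and 100% = wells lacking PAFAH1B3 protein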
# Target sequence (Q15102 whole entry, looked up): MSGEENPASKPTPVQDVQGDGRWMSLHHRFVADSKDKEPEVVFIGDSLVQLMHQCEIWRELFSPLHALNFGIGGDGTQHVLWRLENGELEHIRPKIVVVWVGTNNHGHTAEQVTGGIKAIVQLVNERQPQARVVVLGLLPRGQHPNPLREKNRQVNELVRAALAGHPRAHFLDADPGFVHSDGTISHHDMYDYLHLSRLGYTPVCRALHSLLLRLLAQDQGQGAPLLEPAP
# ASAP1 GAP inh: inhibitors of human ASAP1 ArfGAP activity | Q9ULH1 | inhibition, % at 16.5 µM | ASAP1-stimulated ARF1 GTP hydrolysis, GDP FP detection | 360,000 tested, 0.19% active; in the data active means inhibition above about 25%;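 further: 0% = vehicle with enzyme and substrate and 100% = no enzyme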
# PAFAH2 inh: inhibitors of human PAFAH2; Q99487; recombinant PAFAH2, FP-rhodamine activity probe, fluorescence polarization; inhibition, % at 3.39 µM; 340,000 tested, 0.99% active;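 active means inhibition above the mean over all tested compounds plus 3 SD, cut at about 30% in these data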;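 further: inhibitors block probe labeling of enzyme so polarization drops; 0% = enzyme with DMSO and 100% = wells lacking PAFAH2 protein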
# PAFAH2 FP conf: PAFAH2 (human) inhibition, confirmed | shares compounds with PAFAH2 inh | recombinant PAFAH2, FP-rhodamine activity probe, fluorescence polarization | inhibition, % at 3.39 µM | 2,300 tested, 65% active;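 active means mean inhibition over three repeats above a set limit taken from the earlier primary screen, cut at about 30% in these data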;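 further: inhibitor blocks binding of rhodamine activity probe so polarization falls; 0% = enzyme with DMSO and 100% = wells lacking PAFAH2 protein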
# An asterisk follows results filed as active; x = no result shown. Compounds with a hit are over-represented: about 2.8% of the library has one in this group of screens.
SMILES,ARFGAP1 inhibitor,pPAFAH inh,PAFAH1B2 FP inh,PAFAH1B3 FP inh,ASAP1 GAP inh,PAFAH2 inh,PAFAH2 FP conf
CCOC(=O)C1(C)C=C(Nc2ccc(OC)cc2)C(=O)N1c1ccc(OC)cc1 (centres undefined),0.1,0.2,7.2,9.7,6.4,6.3,x
O=C(COC(=O)/C=C/c1cccc(C(F)(F)F)c1)NC1CCCCCC1,-2.3,-3.8,1.4,3.0,-0.1,31.1*,42.8*
COc1ccc(C2NN=C(c3c[nH]c4ccccc34)C2O)cc1 (centres undefined),4.3,-0.6,-0.3,5.4,-2.4,1.7,x
C[C@H]1CN([C@@H](C)CO)C(=O)CCCn2nncc2CO[C@H]1CN(C)S(=O)(=O)c1ccc(C#N)cc1,-8.1,x,x,x,16.1,x,x
Cc1cccnc1Nc1nc(-c2ccc(O)c(O)c2)cs1,11.4,23.8,-1.6,20.8,13.0,-0.7,x
COc1cccc(/C=C/C(=O)OCC(=O)Nc2cccc(S(=O)(=O)N(C)C)c2)c1,17.1,6.3,2.5,10.5,9.5,68.9*,60.2*
Cc1nc(SCC(=O)Nc2ccc(CN3CCCC3)cc2)c2c(C)c(C)sc2n1,-10.8,-11.2,0.1,3.6,-14.4,9.4,x
CC(=O)N1c2ccc(S(=O)(=O)NCCC(=O)NCCc3ccc(Cl)cc3)cc2CC1C (centres undefined),1.3,10.0,8.9,5.0,1.4,-6.2,x
Nc1cc(S(=O)(=O)Nc2ccccc2Cl)ccc1N1CCOCC1,-3.6,3.7,0.6,11.1,8.2,6.8,x
Cc1cccc(C(=O)O/N=C2\CCS(=O)(=O)c3sccc32)c1,-5.9,16.4,3.8,6.5,-2.0,77.9*,76.7*
C=CCSC1=N/C(=C\c2ccc3c(c2)OCO3)C(=O)S1,10.9,9.1,-2.0,9.5,-1.9,32.0*,30.7*
COc1ccc(C(=O)OCC(=O)Nc2cccc(C(C)=O)c2)c(OC)c1OC,13.3,10.3,0.4,7.8,5.5,83.0*,85.9*
CN(C)c1ccc(C(=O)OCC(=O)NCCNC(=O)COC(=O)c2ccc(N(C)C)cc2)cc1,1.1,4.5,-3.1,15.3,3.2,13.4,x
CN(C(=O)c1ccccc1C(=O)OCC(=O)Nc1cccc(Br)c1)c1ccccc1,6.8,1.7,-1.9,-4.3,17.9,75.9*,76.0*
O=C(CCc1ccc(O)c(O)c1)N/N=C/c1ccc2c(c1)OCO2,4.2,21.4,2.4,7.1,6.7,9.1,x
O=C(COC(=O)c1ccc[nH]c1=O)NC1CCCC1,-7.9,1.7,0.6,0.1,-0.5,-2.0,x
Cc1ccc(C(=O)OCc2nnc(-c3ccccc3)o2)o1,-8.9,5.0,-0.5,-3.4,2.7,43.6*,33.4*
O=C(COC(=O)/C=C/c1ccccc1)NC(=O)NC1CCCCC1,6.7,8.9,0.2,-0.6,12.8,35.2*,25.4
COc1ccc(CCN2CC(C(=O)OCC(=O)N(C)Cc3ccccc3)CC2=O)cc1OC (centres undefined),-8.8,2.6,0.5,6.8,-4.5,-6.4,x
COc1ccc(/C=C/C(=O)OCC(=O)NCc2ccccc2Cl)cc1OC,5.9,-2.6,0.4,12.2,1.9,79.2*,76.5*
O=C(C(O)c1ccccc1)N1CCN(S(=O)(=O)c2ccc(OC(F)(F)F)cc2)CC1 (centres undefined),-12.5,x,x,x,-3.5,x,x
CC(Oc1ccccc1)C(=O)N=C1SC2CS(=O)(=O)CC2N1CCc1ccccc1 (centres undefined),-12.0,9.3,2.5,5.1,4.5,2.4,x
O=C(/C=C/c1ccco1)OCc1nnc(-c2ccccc2)o1,8.7,4.5,2.7,8.5,0.1,67.7*,54.5*
O=C1CSC(=S)N1N=Cc1c(O)ccc2ccccc12,-3.3,x,5.5,16.0,-9.2,41.9*,34.5*
C=C1c2nc3ccccc3n2C=C(c2ccc(C)cc2)N1c1ccccc1,7.5,x,3.2,4.0,4.9,3.9,x
Cc1ccc(C(=O)OCc2nnc(-c3ccc(Br)cc3)o2)cc1,-0.5,10.3,0.1,8.3,-7.7,72.4*,58.4*
O=C(O/N=C1\CCCc2ccccc21)c1cccs1,-0.8,-0.6,4.0,4.2,-16.2,42.0*,-5.4
O=C(COC(=O)/C=C/c1ccc(Cl)cc1)NC1CC1,10.8,5.6,-1.6,6.2,1.1,52.1*,33.7*
